Assay outcomes deposited in PubChem by Johns Hopkins Ion Channel Center.
A selection: hits, their analogues and other compounds. The true share with any hit is near 2.3%.
TRPC6 inh – mouse TRPC6 channel inhibitors, primary screen, cell-based, HEK293, membrane potential dye; B-score at 10 µM; ACh-evoked depolarization; hits give low values; Short transient receptor potential channel 6 (Mus musculus), Q61143; AID 2553, 2010; actives 1.1% (n = 310,000);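 active = B-score under library mean minus 3 SD, initial fluorescence not abnormally high, positive integrated signal ratio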;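 note: B-score derived from integrated fluorescence ratio over the kinetic read; more negative B-score means stronger inhibition of depolarization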
TRPC6 act – mouse TRPC6 channel activators, primary screen, cell-based, HEK293, membrane potential dye. Short transient receptor potential channel 6 (Mus musculus), Q61143. HEK293-TRPC6 membrane potential dye fluorescence; hits give high values. B-score at 10 µM. actives 0.13% (n = 310,000). AID 2550, 2010;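 active = B-score of the integrated fluorescence ratio above library mean plus 3 SD, and starting fluorescence ratio within library mean plus 5 SD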;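 note: higher score means more depolarization so channel activation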
TRPC4 act – activators of mouse TRPC4 channel, primary screen, Fluo4 calcium, HEK293 TRPC4beta/mu-opioid cells. Fluo4 calcium fluorescence; hits give high values. B-score at 10 µM. actives 0.49% (n = 310,000). AID 2237, 2010;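 active = B-score above 5 SD of library B-scores, and initial fluorescence ratio not above library mean plus 5 SD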;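 note: positive B-score marks a calcium rise read as TRPC4 activation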
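Material: TRPC4beta and mu-opioid receptor HEK293 stable cells | Incubation: 45 min room-temperature Fluo4 loading, 110 s read | Detection: Kinetic Fluo4 calcium fluorescence | Measure: Integrated baseline-normalised fluorescence ratio, converted to per-well B score | Benchmarks: Low control buffer alone, high control maximal DAMGO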
TRPC4 potent – positive allosteric modulators of TRPC4, primary screen, cell-based, mouse TRPC4beta, HEK293 mu-opioid, Fluo-4 calcium; DAMGO EC20, Fluo-4 Ca2+ flux; hits give high values; actives 0.42% (n = 310,000); B-score at 10 µM; Short transient receptor potential channel 4 (Mus musculus), Q9QUQ5;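 active = B-score of calcium response area above 5 SD of library B-scores, with initial fluorescence ratio within 5 SD of library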;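 note: B-score of integrated fluorescence ratio over time as area under calcium response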
TRPC4 inh – inhibitors of mouse TRPC4 channel, primary screen, Fluo4 calcium, HEK293 TRPC4beta/mu-opioid cells | Short transient receptor potential channel 4 (Mus musculus), Q9QUQ5 | DAMGO-evoked Fluo4 calcium flux; hits give low values | B-score at 10 µM | actives 0.39% (n = 300,000) | AID 2247, 2010;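 active = B-score over 3 SD under the library average, no early fluorescence shift, positive overall ratio signal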
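Assay system: TRPC4beta/mu-opioid receptor HEK293 cell line; compound dosing: single concentration per test compound; detection: Fluo4 Ca2+ flux fluorescence; evaluation: per-well B score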
TRPC4 spec 2 – mouse TRPC4 off-target activity of TRPC6 inhibitors, second screen. shares compounds with TRPC6 inh. HEK293 TRPC4/MOR, membrane potential dye fluorescence; channel activated by saturating DAMGO dose. inhibition, % at 10 µM. actives 42% (n = 920);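 active = compounds whose fluorescence signal differed from control wells by over 3 SD, either direction, in both duplicate plates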
TRPC4 spec – mouse TRPC4 modulation by TRPC6 hits, confirmation, selectivity assay for TRPC6 inhibitor project, cell-based, HEK293 TRPC4/mu-opioid, membrane potential dye; membrane potential fluorescence; shares compounds with TRPC6 inh; activity change, negative = inhibition, % at 10 µM; actives 61% (n = 920);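 active = rise or fall in signal beyond 3 SD of buffer-only wells in both replicate plates, either sign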;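 note: integrated kinetic ratio of fluorescence range over baseline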
HEK293 MPD ctr 2-1 – nonspecific membrane potential effects, parental HEK293, confirmation, counter-screen for TRPC6 inhibitor project, cell-based, second counter screen; actives 31% (n = 920); AID 2779, 2010; parental HEK293 membrane potential dye fluorescence; maximal acetylcholine challenge after compound addition; shares compounds with TRPC6 inh; signal change vs control, % at 10 µM;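 active = membrane potential signal moving either way by over 3 SD of the maximum-effect control, in both duplicate plates, meaning non-specific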
HEK293 MPD ctr-1 – membrane potential modulation in parental HEK293, confirmation, counter-screen for TRPC6 inhibitor project, cell-based; shares compounds with TRPC6 inh; parental HEK293 membrane potential dye fluorescence; membrane potential signal change, % at 10 µM; actives 60% (n = 920);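 active = membrane potential signal shifting up or down by more than 3 SD of buffer-only wells, on both duplicate plates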
HEK293 MPD ctr-2 – parental HEK293 membrane potential modulation, confirmation, counter-screen for TRPC6 modulator project, cell-based | shares compounds with TRPC6 inh | membrane potential dye fluorescence | membrane potential signal change, % at 10 µM | actives 51% (n = 2,400) | AID 488924, 2010;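 active = membrane potential signal moves up or down beyond 5 SD from buffer-only wells, on both duplicate plates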
HEK293 MPD ctr 2-2 – second counter-screen for TRPC6 modulators: effect in parental HEK293 cells; shares compounds with TRPC6 inh; membrane potential dye fluorescence; after compound, maximal acetylcholine stimulation; inhibition, % at 10 µM; actives 14% (n = 2,400); AID 488926;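 active = membrane potential signal drops by more than 5 SD from the mean control signal, in both duplicate plates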;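 note: plate controls were acetylcholine ECmax control wells for no effect and buffer only wells for full effect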
TRPC4 ctr mod – TRPC4 modulation by TRPC6 hit compounds, confirmation, selectivity assay for TRPC6 modulator project, cell-based, HEK293 TRPC4/mu-opioid, membrane potential dye, mouse | shares compounds with TRPC6 inh | membrane potential fluorescence | percent change from control (negative = decrease, positive = increase), % at 10 µM | actives 69% (n = 2,400) | AID 488927, 2010;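 active = membrane potential signal moved up or down beyond 5 SD of buffer control wells, in both duplicate plates, actives on both sides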;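 note: plate controls were assay buffer wells for no effect and DAMGO maximal-effect wells for full effect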
TRPC4/MOR inh 2 – mouse TRPC4 off-target activity of TRPC6 modulators, second screen; inhibition, % at 10 µM; AID 488928; actives 55% (n = 2,400); shares compounds with TRPC6 inh; HEK293 TRPC4/mu-opioid, membrane potential dye fluorescence; stimulated with maximal-effect DAMGO;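 active = drop in membrane potential signal beyond 5 SD of the control wells in both duplicate plates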;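 note: TRPC4 counter screen for TRPC6 hits run under conditions tuned for TRPC6 not TRPC4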
TRPC6 block conf – mouse TRPC6 channel inhibitors, confirmation, HEK293 cells, membrane potential dye, duplicate | shares compounds with TRPC6 inh | actives 43% (n = 3,300) | inhibition, % at 10 µM | ACh-evoked depolarization;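 active = fluorescence ratio falls more than 5 SD below the full-stimulation control mean, in both duplicate runs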;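 note: integrated fluorescence ratio of peak minus minimum over baseline after agonist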
TRPC6 act confirm – mouse TRPC6 channel activators, confirmation, HEK293 cells, membrane potential dye, duplicate | shares compounds with TRPC6 inh | HEK293-TRPC6 membrane potential dye fluorescence, FDSS | activation, % at 10 µM | actives 11% (n = 2,800);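 active = ratio signal rise beyond 5 SD above unstimulated control wells' mean, seen in both duplicate runs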;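 note: plate controls were buffer EC0 wells for no effect and acetylcholine ECmax response for full effect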
The depositor's hits bear a star; i = inactive; / = no result shown; + = active, no number; ! = not confirmed by another sample.

SMILES	TRPC6 inh	TRPC6 act	TRPC4 act	TRPC4 potent	TRPC4 inh	HEK293 MPD ctr-2	HEK293 MPD ctr 2-2	TRPC4 ctr mod	TRPC4/MOR inh 2	TRPC6 block conf	TRPC6 act confirm	others
Cc1cc(CNCc2cn(C)nc2-c2ccc(Oc3ccccc3)cc2)on1	i	i	i	i	i	/	/	/	/	/	/
O=C(CSc1nc2c(c(=O)n1-c1ccc(Br)cc1)SCC2)NCC1CCCO1 (stereo unspecified)	-5*	i	i	i	i	108%*	i	25%*	32%*	51%*	/
Cc1ccc2nc(C)c3c(c2c1)SCC3	-5.2*	i	i	i	i	-170%*	i	-36%*	38%*	i	i
CCCn1c(N2CCN(C)CC2)nc2c1c(=O)[nH]c(=O)n2C	i	i	i	i	i	/	/	/	/	/	/
O=[N+]([O-])c1ccc2nc(SCc3cn4cc(Cl)ccc4n3)[nH]c2c1	-5.4*	i	i	i	i	i	i	i	i	i	i
O=C(NCc1ccco1)c1cnn2c1NC(c1ccc(Br)cc1)CC2C(F)(F)F (stereo unspecified)	i	i	i	13*	i	/	/	/	/	/	/
COC(=O)c1ccc(NC(=O)c2snnc2-c2ccccc2)cc1	-7.3*	i	i	i	i	/	/	/	/	93%*	/	TRPC4 spec 2=i;TRPC4 spec=i;HEK293 MPD ctr 2-1=i;HEK293 MPD ctr-1=i
CC1CCN(C2=C(NS(=O)(=O)c3ccccc3)C(=O)c3ccccc3C2=O)CC1	-7.7*	i	i	i	i	i	i	-27%*	82%*	i	i
COc1ccc(OC)c2sc(N(CCN(C)C)C(=O)c3ccc4ccccc4c3)nc12	-7.6*	i	i	12*	i	/	/	/	/	79%*	i	TRPC4 spec 2=i;TRPC4 spec=i;HEK293 MPD ctr 2-1=i;HEK293 MPD ctr-1=i
CCOC(=O)C1=C(C)N=c2s/c(=C/c3ccc(OCC(=O)O)cc3)c(=O)n2C1c1ccc(OC)cc1OC (stereo unspecified)	i	16*	i	i	i	+	i	62%*	i	i	132%*
CCOC(=O)c1[nH]c2ccc(F)cc2c1NC(=O)CN1CCc2cc(OC)c(OC)cc2C1	i	i	i	i	i	/	/	/	/	/	/
COc1ccc(Cn2c(C)c(C)c(C#N)c2NC(=O)Nc2ccc(Cl)cc2)cc1	i	i	i	i	i	/	/	/	/	/	/
Cc1[nH]n(-c2ccc(Br)cc2)c(=O)c1C=Nc1ccc(S(=O)(=O)Nc2nccs2)cc1	-5.8*	i	i	i	i	i	i	-39%*	40%*	i	i
Cc1cc(C)nc(N2CCN(c3ccc(F)cc3)CC2)n1	i	i	i	i	i	/	/	/	/	/	/
CC(=O)Nc1ccc(CN2CCc3c([nH]c4ccccc34)C2c2ccccn2)cc1 (stereo unspecified)	-7.3*	i	54*	i	i	i	i	66%*	70%*	i	i
CCOC(=O)C(C)NC(=O)c1cn(-c2ccc(OC)cc2)c(=O)c2ccccc12 (stereo unspecified)	i	i	i	i	i	/	/	/	/	/	/
Cc1ccc2c(c1)sc(-c1ccc(N(C)C)cc1)[n+]2C	-5.5*	i	i	i	i	i	84%*	i	i	56%*	i
COc1cc(NS(=O)(=O)c2cccc3nsnc23)c(C(=O)O)cc1OC	i	i	i	i	i	/	/	/	/	/	/
Cc1ccc(Oc2ccccc2NC(=O)C2=COCCO2)cc1	i	i	i	i	i	/	/	/	/	/	/
Cc1ccc(OCC(=O)NCCCNC(=O)c2ccc(C)nc2)cc1	i	i	i	i	i	/	/	/	/	/	/
O=[N+]([O-])c1ccc(/C=N/Nc2nc(N3CCCCC3)nc(N3CCCCC3)n2)cc1	-6*	i	i	i	i	i	i	i	i	i	i
Oc1[nH]c2ccc(Br)cc2c1N=NC(=S)NCC1CCCO1 (stereo unspecified)	-8.8*	i	i	i	i	/	/	/	/	i	i	TRPC4 spec 2=i;TRPC4 spec=i;HEK293 MPD ctr 2-1=i;HEK293 MPD ctr-1=i
COc1ccccc1-c1cc(C(F)(F)F)n2ncc(C(=O)N3CCc4ccccc4C3)c2n1	i	i	i	i	i	/	/	/	/	/	/
